{
  "source": "paper PMC5812400",
  "about": "(ESMO Open, 2018)",
  "tested_on": "adult patients with advanced non-haematological malignancies",
  "assay": "Safety and tolerability",
  "assay_type": "in vivo, human",
  "summary_of_the_method": "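Patients on milled oral capsules, fasted, in 28-day cycles. AEs and SAEs recorded from first dose through 30 days after last dose. Graded by NCI CTCAE v4.03 and coded to MedDRA v19.0. Relatedness to study drug judged by investigator.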",
  "data": [
    {"smiles": "CC(C)n1nc(-c2ccc3oc(N)nc3c2)c2c(N)ncnc21", "note": "[TAK-228, Sapanisertib]", "values": [
      {"measurement": "AE resulting in TAK-228 discontinuation", "setting": "QD 3 mg (n=11)", "value": "0 n (%)"},
      {"measurement": "Drug-related AE", "setting": "QD 3 mg (n=11)", "value": "10 (91) n (%)"},
      {"measurement": "Drug-related AE: Abdominal pain", "setting": "QD 3 mg (n=11)", "value": "2 (18) n (%)"},
      {"measurement": "Drug-related AE: Decreased appetite", "setting": "QD 3 mg (n=11)", "value": "3 (27) n (%)"},
      {"measurement": "Drug-related AE: Diarrhoea", "setting": "QD 3 mg (n=11)", "value": "2 (18) n (%)"},
      {"measurement": "Drug-related AE: Fatigue", "setting": "QD 3 mg (n=11)", "value": "6 (55) n (%)"},
      {"measurement": "Drug-related AE: Hyperglycaemia", "setting": "QD 3 mg (n=11)", "value": "2 (18) n (%)"},
      {"measurement": "Drug-related AE: Nausea", "setting": "QD 3 mg (n=11)", "value": "4 (36) n (%)"},
      {"measurement": "Drug-related AE: Pruritus", "setting": "QD 3 mg (n=11)", "value": "4 (36) n (%)"},
      {"measurement": "Drug-related AE: Rash", "setting": "QD 3 mg (n=11)", "value": "1 (9) n (%)"},
      {"measurement": "Drug-related AE: Rash (maculopapular)", "setting": "QD 3 mg (n=11)", "value": "4 (36) n (%)"},
      {"measurement": "Drug-related AE: Stomatitis", "setting": "QD 3 mg (n=11)", "value": "1 (9) n (%)"},
      {"measurement": "Drug-related AE: Vomiting", "setting": "QD 3 mg (n=11)", "value": "1 (9) n (%)"},
      {"measurement": "Drug-related SAE", "setting": "QD 3 mg (n=11)", "value": "0 n (%)"},
      {"measurement": "Drug-related grade ≥3 AE", "setting": "QD 3 mg (n=11)", "value": "5 (46) n (%)"},
      {"measurement": "Grade ≥3 AE", "setting": "QD 3 mg (n=11)", "value": "6 (55) n (%)"},
      {"measurement": "Grade ≥3 AE: Abdominal pain", "setting": "QD 3 mg (n=11)", "value": "1 (9) n (%)"},
      {"measurement": "Grade ≥3 AE: Anaemia", "setting": "QD 3 mg (n=11)", "value": "0 n (%)"},
      {"measurement": "Grade ≥3 AE: Blood phosphorus decreased", "setting": "QD 3 mg (n=11)", "value": "1 (9) n (%)"},
      {"measurement": "Grade ≥3 AE: Diarrhoea", "setting": "QD 3 mg (n=11)", "value": "1 (9) n (%)"},
      {"measurement": "Grade ≥3 AE: Fatigue", "setting": "QD 3 mg (n=11)", "value": "0 n (%)"},
      {"measurement": "Grade ≥3 AE: Hyperglycaemia", "setting": "QD 3 mg (n=11)", "value": "1 (9) n (%)"},
      {"measurement": "Grade ≥3 AE: Hyponatraemia", "setting": "QD 3 mg (n=11)", "value": "1 (9) n (%)"},
      {"measurement": "Grade ≥3 AE: Rash macular", "setting": "QD 3 mg (n=11)", "value": "1 (9) n (%)"},
      {"measurement": "On-study deaths", "setting": "QD 3 mg (n=11)", "value": "0 n (%)"},
      {"measurement": "SAE", "setting": "QD 3 mg (n=11)", "value": "3 (27) n (%)"},
      {"measurement": "AE resulting in TAK-228 discontinuation", "setting": "QD 4 mg (n=6)", "value": "1 (17) n (%)"},
      {"measurement": "Drug-related AE", "setting": "QD 4 mg (n=6)", "value": "6 (100) n (%)"},
      {"measurement": "Drug-related AE: Abdominal pain", "setting": "QD 4 mg (n=6)", "value": "1 (17) n (%)"},
      {"measurement": "Drug-related AE: Decreased appetite", "setting": "QD 4 mg (n=6)", "value": "2 (33) n (%)"},
      {"measurement": "Drug-related AE: Diarrhoea", "setting": "QD 4 mg (n=6)", "value": "3 (50) n (%)"},
      {"measurement": "Drug-related AE: Fatigue", "setting": "QD 4 mg (n=6)", "value": "4 (67) n (%)"},
      {"measurement": "Drug-related AE: Hyperglycaemia", "setting": "QD 4 mg (n=6)", "value": "1 (17) n (%)"},
      {"measurement": "Drug-related AE: Nausea", "setting": "QD 4 mg (n=6)", "value": "1 (17) n (%)"},
      {"measurement": "Drug-related AE: Pruritus", "setting": "QD 4 mg (n=6)", "value": "3 (50) n (%)"},
      {"measurement": "Drug-related AE: Rash", "setting": "QD 4 mg (n=6)", "value": "2 (33) n (%)"},
      {"measurement": "Drug-related AE: Rash (maculopapular)", "setting": "QD 4 mg (n=6)", "value": "0 n (%)"},
      {"measurement": "Drug-related AE: Stomatitis", "setting": "QD 4 mg (n=6)", "value": "2 (33) n (%)"},
      {"measurement": "Drug-related AE: Vomiting", "setting": "QD 4 mg (n=6)", "value": "1 (17) n (%)"},
      {"measurement": "Drug-related SAE", "setting": "QD 4 mg (n=6)", "value": "0 n (%)"},
      {"measurement": "Drug-related grade ≥3 AE", "setting": "QD 4 mg (n=6)", "value": "5 (83) n (%)"},
      {"measurement": "Grade ≥3 AE", "setting": "QD 4 mg (n=6)", "value": "6 (100) n (%)"},
      {"measurement": "Grade ≥3 AE: Abdominal pain", "setting": "QD 4 mg (n=6)", "value": "0 n (%)"},
      {"measurement": "Grade ≥3 AE: Anaemia", "setting": "QD 4 mg (n=6)", "value": "0 n (%)"},
      {"measurement": "Grade ≥3 AE: Blood phosphorus decreased", "setting": "QD 4 mg (n=6)", "value": "0 n (%)"},
      {"measurement": "Grade ≥3 AE: Diarrhoea", "setting": "QD 4 mg (n=6)", "value": "0 n (%)"},
      {"measurement": "Grade ≥3 AE: Fatigue", "setting": "QD 4 mg (n=6)", "value": "2 (33) n (%)"},
      {"measurement": "Grade ≥3 AE: Hyperglycaemia", "setting": "QD 4 mg (n=6)", "value": "1 (17) n (%)"},
      {"measurement": "Grade ≥3 AE: Hyponatraemia", "setting": "QD 4 mg (n=6)", "value": "1 (17) n (%)"},
      {"measurement": "Grade ≥3 AE: Rash macular", "setting": "QD 4 mg (n=6)", "value": "1 (17) n (%)"},
      {"measurement": "On-study deaths", "setting": "QD 4 mg (n=6)", "value": "1 (17) n (%)"},
      {"measurement": "SAE", "setting": "QD 4 mg (n=6)", "value": "2 (33) n (%)"},
      {"measurement": "AE resulting in TAK-228 discontinuation", "setting": "QD Total (n=17)", "value": "1 (6) n (%)"},
      {"measurement": "Drug-related AE", "setting": "QD Total (n=17)", "value": "16 (94) n (%)"},
      {"measurement": "Drug-related AE: Abdominal pain", "setting": "QD Total (n=17)", "value": "3 (18) n (%)"},
      {"measurement": "Drug-related AE: Decreased appetite", "setting": "QD Total (n=17)", "value": "5 (29) n (%)"},
      {"measurement": "Drug-related AE: Diarrhoea", "setting": "QD Total (n=17)", "value": "5 (29) n (%)"},
      {"measurement": "Drug-related AE: Fatigue", "setting": "QD Total (n=17)", "value": "10 (59) n (%)"},
      {"measurement": "Drug-related AE: Hyperglycaemia", "setting": "QD Total (n=17)", "value": "3 (18) n (%)"},
      {"measurement": "Drug-related AE: Nausea", "setting": "QD Total (n=17)", "value": "5 (29) n (%)"},
      {"measurement": "Drug-related AE: Pruritus", "setting": "QD Total (n=17)", "value": "7 (41) n (%)"},
      {"measurement": "Drug-related AE: Rash", "setting": "QD Total (n=17)", "value": "3 (18) n (%)"},
      {"measurement": "Drug-related AE: Rash (maculopapular)", "setting": "QD Total (n=17)", "value": "4 (24) n (%)"},
      {"measurement": "Drug-related AE: Stomatitis", "setting": "QD Total (n=17)", "value": "3 (18) n (%)"},
      {"measurement": "Drug-related AE: Vomiting", "setting": "QD Total (n=17)", "value": "2 (12) n (%)"},
      {"measurement": "Drug-related SAE", "setting": "QD Total (n=17)", "value": "0 n (%)"},
      {"measurement": "Drug-related grade ≥3 AE", "setting": "QD Total (n=17)", "value": "10 (59) n (%)"},
      {"measurement": "Grade ≥3 AE", "setting": "QD Total (n=17)", "value": "12 (71) n (%)"},
      {"measurement": "Grade ≥3 AE: Abdominal pain", "setting": "QD Total (n=17)", "value": "1 (6) n (%)"},
      {"measurement": "Grade ≥3 AE: Anaemia", "setting": "QD Total (n=17)", "value": "0 n (%)"},
      {"measurement": "Grade ≥3 AE: Blood phosphorus decreased", "setting": "QD Total (n=17)", "value": "1 (6) n (%)"},
      {"measurement": "Grade ≥3 AE: Diarrhoea", "setting": "QD Total (n=17)", "value": "1 (6) n (%)"},
      {"measurement": "Grade ≥3 AE: Fatigue", "setting": "QD Total (n=17)", "value": "2 (12) n (%)"},
      {"measurement": "Grade ≥3 AE: Hyperglycaemia", "setting": "QD Total (n=17)", "value": "2 (12) n (%)"},
      {"measurement": "Grade ≥3 AE: Hyponatraemia", "setting": "QD Total (n=17)", "value": "2 (12) n (%)"},
      {"measurement": "Grade ≥3 AE: Rash macular", "setting": "QD Total (n=17)", "value": "2 (12) n (%)"},
      {"measurement": "On-study deaths", "setting": "QD Total (n=17)", "value": "1 (6) n (%)"},
      {"measurement": "SAE", "setting": "QD Total (n=17)", "value": "5 (29) n (%)"},
      {"measurement": "Asthaenic conditions, patients", "setting": "QD arm", "value": 59, "unit": "%"},
      {"measurement": "Drug-related AE of any grade: decreased appetite", "setting": "QD arm", "value": 29, "unit": "%"},
      {"measurement": "Drug-related AE of any grade: diarrhoea", "setting": "QD arm", "value": 29, "unit": "%"},
      {"measurement": "Drug-related AE of any grade: fatigue", "setting": "QD arm", "value": 59, "unit": "%"},
      {"measurement": "Drug-related AE of any grade: nausea", "setting": "QD arm", "value": 29, "unit": "%"},
      {"measurement": "Drug-related AE of any grade: pruritus", "setting": "QD arm", "value": 41, "unit": "%"},
      {"measurement": "Grade ≥3 AE: Fatigue", "setting": "QD arm", "value": 12, "unit": "%"},
      {"measurement": "Grade ≥3 AE: Hyperglycaemia", "setting": "QD arm", "value": 12, "unit": "%"},
      {"measurement": "Grade ≥3 AE: Hyponatraemia", "setting": "QD arm", "value": 12, "unit": "%"},
      {"measurement": "Grade ≥3 AE: macular rash", "setting": "QD arm", "value": 12, "unit": "%"},
      {"measurement": "SAEs, patients", "setting": "QD arm", "value": 29, "unit": "%"},
      {"measurement": "Incidence of grade ≥3 drug-related AEs", "setting": "QD milled TAK-228", "value": 59, "unit": "%"},
      {"measurement": "AE resulting in TAK-228 discontinuation", "setting": "QW 20 mg (n=7)", "value": "0 n (%)"},
      {"measurement": "Drug-related AE", "setting": "QW 20 mg (n=7)", "value": "5 (71) n (%)"},
      {"measurement": "Drug-related AE: Asthaenia", "setting": "QW 20 mg (n=7)", "value": "1 (14) n (%)"},
      {"measurement": "Drug-related AE: Decreased appetite", "setting": "QW 20 mg (n=7)", "value": "1 (14) n (%)"},
      {"measurement": "Drug-related AE: Dehydration", "setting": "QW 20 mg (n=7)", "value": "1 (14) n (%)"},
      {"measurement": "Drug-related AE: Diarrhoea", "setting": "QW 20 mg (n=7)", "value": "4 (57) n (%)"}
    ]}
  ]
}
